Measurements as given in ChEMBL document CHEMBL1121875, “Retinoic acid analogues with ring modifications. Synthesis and pharmacological activity” (J Med Chem, 1981).

How the values were obtained:
[1] = target: T1, Ornithine decarboxylase (Mus musculus) (UniProt P00860); experiment: (§1) Percent inhibition of TPA-induced ornithine decarboxylase activity; format: functional; set-up: concentration or dose not given beside the values; details: concentration not given here
T1 sequence (whole entry): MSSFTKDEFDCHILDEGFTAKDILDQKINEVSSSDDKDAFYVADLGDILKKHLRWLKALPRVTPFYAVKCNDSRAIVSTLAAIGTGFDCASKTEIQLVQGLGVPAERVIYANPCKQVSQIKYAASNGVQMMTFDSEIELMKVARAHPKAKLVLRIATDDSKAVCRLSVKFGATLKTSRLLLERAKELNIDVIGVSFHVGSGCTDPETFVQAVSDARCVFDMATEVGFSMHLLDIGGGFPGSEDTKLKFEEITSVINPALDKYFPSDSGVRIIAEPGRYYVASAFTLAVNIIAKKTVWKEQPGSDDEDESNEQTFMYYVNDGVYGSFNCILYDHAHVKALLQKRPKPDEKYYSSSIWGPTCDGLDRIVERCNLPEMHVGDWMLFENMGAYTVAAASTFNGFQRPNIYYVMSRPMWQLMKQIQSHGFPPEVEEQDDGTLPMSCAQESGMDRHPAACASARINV
Procedure, shortened: (§2)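 Mouse epidermal ODC was induced by topical TPA on the back skin, with each retinoid applied topically to the back at 1.7 or 17 nmol. Each treatment used 3–6 groups of 3–4 mice. Epidermal ODC activity was measured by a previously described method and reported as % inhibition versus TPA-only controls (mean ± SE).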

[2] = target: T1, Ornithine decarboxylase (Mus musculus); experiment: as §1; format: functional; details: tested as the 2H-labelled form; concentration not given here; procedure, shortened: as §2

inhibition [1] [%]	inhibition [2] [%]	inhibition ([1]; tested as the 2H-labelled form) [%]	SMILES
72	–	–	CCOC(=O)/C=C(C)/C=C/C=C(C)/C=C/C1=C(C)C2(CCC1(C)C)CC2
92	90	90	CC1=C(/C=C/C(C)=C/C=C/C(C)=C/C(=O)O)C(C)(C)CCC1
96	–	–	CC1=C(/C=C/C(C)=C/C=C/C(C)=C\C(=O)O)C(C)(C)CCC1
67	–	–	CCOC(=O)\C=C(C)/C=C/C=C(C)/C=C/C1=C(C)C2(CCC1(C)C)CC2

Second part, the compound before the results:

SMILES	inhibition [1] [%]	inhibition [2] [%]	inhibition ([1]; tested as the 2H-labelled form) [%]
CCOC(=O)\C=C(C)/C=C/C=C(C)/C=C/C12CC1(C)CCCC2(C)C (stereo not drawn)	45	–	–
CCOC(=O)c1ccc(/C=C(C)/C=C/C23CC2(C)CCCC3(C)C)cc1 (stereo not drawn)	80	–	–
CCOC(=O)c1ccc(/C=C(C)/C=C/C2=C(C)CCCC2(C)C)cc1	80	–	–
CCOC(=O)/C=C(C)/C=C/C=C(C)/C=C/C1=CC2CCC1C2 (stereo not drawn)	54	–	–
CCOC(=O)/C=C(C)/C=C/C=C(C)/C=C/C12CC1(C)CCCC2(C)C (stereo not drawn)	70	–	–
CCOC(=O)/C=C(C)/C=C/C=C(C)/C=C/C1CC2CCC1C2 (stereo not drawn)	64	–	–
CCOC(=O)c1ccc(/C=C(C)/C=C/C23OC2(C)CCCC3(C)C)cc1 (stereo not drawn)	80	–	–
